# Screening data as filed in PubChem BioAssay.
# PfHsp90 yeast 2: reduces growth (ATP signal) of yeast expressing P. falciparum Hsp90; S. cerevisiae expressing PfHsp90, BacTiter-Glo ATP, 48 h; yeast lacking PDR1 and PDR3 efflux regulators; inhibition, % at 9.4 µM; 0.32% of 310,000 active; AID 504621;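 active means every replicate shows inhibition above about 80%, whatever the replicate mean, limit read from the data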;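 further: 0% = DMSO neutral controls and 100% = 20 µM radicicol positive controls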
# PvdQ inh: P. aeruginosa PvdQ acylase inhibition. inhibition, % at 10 µM. purified PvdQ acylase, fluorescence plate reader. 0.063% of 340,000 active. AID 488965; in the data active means inhibition above about 30%, passing the limit was not always enough;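 further: 0% = vehicle neutral wells and 100% = reference inhibitor wells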
# T cruzi repl: T. cruzi replication inhibition. T. cruzi beta-gal in NIH3T3, luminescence, 90 h. inhibition, % (no concentration beside the values). 1.4% of 300,000 active. AID 1885;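 active means mean inhibition across valid replicates above about 55%, limit read from the data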;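 further: signal also drops with host cell toxicity which is not excluded here; 0% = plate median of DMSO wells and 100% = zero luminescence signal; higher percent means less beta-gal luminescence so fewer parasites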
#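 Read-out: Parasite load inhibition, % | Test system: Mouse NIH/3T3 fibroblasts infected with β-gal-expressing T. cruzi Tulahuen C4 | Amount: 5,000 cells/well | Medium: DMEM, 2% fetal bovine serum | Signal: GalScreen β-gal luminescence, detergent lysis, 60 min | Timing: 3 h attach, ≥90 h co-culture | Also added: Tulahuen C4 trypomastigotes, 5000/well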
# Glyco luc inh: N-linked glycosylation inhibition. D54 ERlucT glycosylation luciferase reporter, 24 h; percent of 100 nM tunicamycin response. reporter increase, % at 12.5 µM. 0.23% of 360,000 active;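 active means mean luciferase reporter signal, scaled so untreated is 0 and the glycosylation-blocking control 100, at or above a set limit in every replicate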;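 further: luciferase carries N-glycosylation sites so blocking glycosylation raises the light; 0% = median of neutral control wells and 100% = median of 100 nM tunicamycin wells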
# HSF-1 act: increases HSF-1 driven luciferase reporter signal; NIH3T3-HGL HSF-1 luciferase reporter, MG132, 8 h; 100% = twice DMSO control signal; activation, % at 9 µM; 1.7% of 300,000 active; AID 504408;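 active means mean replicate activation of at least 50% with a set share of replicates each reaching 50%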;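 further: 0% = median of the neutral control wells and 100% = twice that signal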
# CaV13 FRET inh: Primary screen for inhibitors of IQ motif and Ca2+-dependent inactivation inhibitor domain binding in CACNA1D, Förster resonance energy transfer in living cells, …. 0.098% of 340,000 active. HEK cells, CFP/YFP FRET ICDI-IQ, plate reader, 10 min; percent FRET-ratio fall versus neutral wells. inhibition, % at 12.3 µM;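 active means mean replicate inhibition of at least 30% and at least 1% of replicates passing that level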;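 further: 0% = median of the neutral control wells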
# The depositor's hits bear a star; ? = inconclusive; nt = no result given. Rows were chosen to be rich in hits. Some 3% of all compounds tested hit in one or more screens of this group.
SMILES,PfHsp90 yeast 2,PvdQ inh,T cruzi repl,Glyco luc inh,HSF-1 act,CaV13 FRET inh
Cc1cccc(C)c1NC(=O)C(c1ccnc2ccccc12)N1CCN(C)CC1 (centres undefined),nt,nt,nt,nt,nt,-17
CCCCS(=O)(=O)N1CCCc2nc(C)c(C)cc21,nt,nt,nt,nt,nt,-6
COc1ccccc1C(=O)NNC(=S)NC(=O)c1cccs1,92*,19,?,-3,10,nt
Cc1cc(C)nc(SCC(=O)Nc2nc(-c3ccccc3)c(-c3ccccc3)o2)n1,-25,-10,15,2,6,-5
CC(C)(C)n1nnnc1C(c1cccs1)N(Cc1ccc(Cl)cc1)CC1CCCO1 (centres undefined),-22,-3,58*,-8,-2,-1
CCS(=O)(=O)c1ncc(Cl)c(C(=O)Nc2ccc(C)cc2)n1,-4,1,79*,-3,-98,-3
CC(=O)NCCNc1nc2cc(-c3ccc(Cl)cc3C)sc2c(=O)n1C,nt,nt,nt,3,nt,-6
Cc1cc(C)n(CC(=O)N2CCCC(N3CCN(c4ccc(F)cc4)CC3)C2)n1 (centres undefined),0,9,0,2,12,-5
CCN(CC)CCn1c(=N)n(CCOc2ccccc2)c2ccccc21,nt,-3,69*,1,30,-5
OC1CCN(Cc2ccc(OCc3ccccc3)cc2)CC1,-12,20,61*,-11,-18,-4
O=C1Nc2c(Cl)cc(Cl)cc2C12Nc1ccccc1S2 (centres undefined),nt,nt,nt,nt,nt,-15
NNC(=O)c1ccc([N+](=O)[O-])c(CS(=O)(=O)c2ccc(Cl)cc2)c1,3,-7,6,1,57*,-2
c1ccc(N2CC3CCc4ccccc4C3=N2)cc1 (centres undefined),17,-24,12,-1,57*,-16
COc1cccc(C(O)c2nc(-c3cnn(C)c3)cs2)c1 (centres undefined),nt,nt,nt,1,nt,-6
Cc1ccc2c(CN(C)Cc3cccc(F)c3)cc(=O)oc2c1C,-12,9,21,-11,30,-4
Cc1ccc(C(=O)Nc2ccccc2-c2ccccc2)cc1S(=O)(=O)Nc1cccc(C)c1C,nt,-7,62*,-8,16,-4
COC(=O)[C@@]12C[C@@H](CC(=O)NCCCN3CCCC3=O)C(=O)N(CCc3ccc(OC)c(OC)c3)C1=CCC(C)(C)C2,nt,nt,nt,nt,nt,-9
Cc1cc(-n2c(=O)c(C#N)cc3c(=O)n4ccccc4nc32)no1,nt,-21,-7,1,4,33*
O=S1(=O)CC(N2CCN(Cc3ccccc3F)CC2)CN1Cc1cn(Cc2cccc(Cl)c2)nn1 (centres undefined),nt,nt,nt,nt,nt,-3
COc1ccccc1CNc1ccc2c(c1)CCC2,-1,-9,55*,-4,-32,-22
CCCCOCCCNC(=O)C[C@H]1C[C@@]2(C(=O)OC)C(=C[C@H](C(C)(C)C)O[C@@H]2C)N(Cc2ccccc2)C1=O,nt,nt,nt,nt,nt,-8
COC(=O)c1ccc(NC(=O)c2cn(-c3ccccc3)nc2-c2ccncc2)cc1,89*,-9,56*,-4,-4,-5
CC(NCC(=O)NCCc1ccc(S(N)(=O)=O)cc1)c1ccc(F)cc1 (centres undefined),5,2,7,2,52*,-6
C[C@@H]1C=CCCO[C@]12C(=O)N(Cc1ccccc1C(F)(F)F)c1ccccc12,nt,nt,nt,nt,nt,-5
COC(=O)N1Cc2ccnnc2CC1c1ccccc1-c1ccc(F)cc1 (centres undefined),nt,nt,nt,nt,nt,-5
SMILES,PfHsp90 yeast 2,PvdQ inh,T cruzi repl,Glyco luc inh,HSF-1 act,CaV13 FRET inh
COc1ccc2c(c1)[C@H]1[C@H](CO2)[C@H](c2ccccc2)[C@]2(C)C(=O)N[C@H](C)C(=O)N12,8,-2,nt,-2,nt,-6
CCOc1cc(/C=C2\CN(C)C/C(=C\c3ccc(O)c(OCC)c3)C2=O)ccc1O,7,8,62*,-18,24,-4
Nc1c(C(=O)NCc2ccccc2)c2nc3ccccc3nc2n1CCCN1CCOCC1,9,-7,25,0,-19,76*
COC(=O)[C@]12C[C@H](CC(=O)NCc3ccccc3)C(=O)N(Cc3ccccc3)C1=C[C@H](C(C)C)O[C@@H]2C1CC1,nt,nt,nt,nt,nt,-6
CCOc1ccc(CNC(=O)C2CCN(S(=O)(=O)N3CCC(C)CC3)CC2)cc1OC,nt,nt,nt,1,nt,-12
O=c1c2ccccc2ncn1-c1ccc([N+](=O)[O-])cc1[N+](=O)[O-],-30,-11,63*,2,5,-3
CC(=O)Nc1ccc(NC(=O)/C=C/c2ccc(Cl)cc2)cc1,-4,-3,-17,0,9,-4
COc1ccc(-c2nnc(NC(=O)c3ccc(S(=O)(=O)N4COCC4(C)C)cc3)o2)cc1,-15,-13,62*,2,-49,nt
Cc1noc(C)c1CSc1nc2sc(C)c(C)c2c(=O)n1-c1ccccc1,-39,-21,60*,-1,11,nt
COc1ccc2nc(-c3ccc(CN4CCC(c5nc6ccccc6[nH]5)CC4)cc3)c(-c3ccccc3)nc2c1,nt,nt,nt,nt,nt,-6
CC(NNC(=S)N1CCN(c2ccccn2)CC1)c1nccc2ccccc12 (centres undefined),121*,-8,nt,-10,nt,-7
CC[n+]1ccc(/C=C/c2c[nH]c3ccccc23)cc1,-5,2,70*,1,-11,-31
COc1ccc(/C=N/NC(=O)c2ccc(N(C)S(=O)(=O)c3ccccc3)cc2)c(OC)c1,-12,15,-17,-1,58*,-4
CCn1c2ccccc2c2cc(NC(=O)c3cc(OC)c(OC)c(OC)c3)ccc21,-5,9,57*,27*,0,-6
CN(C)C(CNC(=O)CCS(=O)(=O)c1ccccc1)c1ccccc1 (centres undefined),-14,3,4,-1,-11,-18
COc1cc(CN(C)CC2CCCN(CCc3ccccc3F)C2)cc(Cl)c1OC (centres undefined),2,-1,58*,2,1,-13
COc1ccc(/C=C2\CCCc3c2nc2ccccc2c3C(=O)OCC(=O)c2c(N)n(C)c(=O)n(C)c2=O)cc1,nt,nt,68*,nt,1,nt
COC(=O)[C@]12C[C@H](CC(=O)N3CCC(c4ccccc4)CC3)C(=O)N(Cc3ccc4c(c3)OCO4)C1=C[C@H](C(C)(C)C)O[C@@H]2C,nt,nt,nt,nt,nt,-12
CCCCCCCCN1C(=O)[C@@H](CC(=O)NCCCCc2ccccc2)C[C@@]2(C(=O)OC)C1=C[C@H](C1CCCC1)O[C@@H]2C,nt,nt,nt,nt,nt,-11
CNC(=O)C1=C(C)Nc2nc3ccccc3n2C1c1cccc(OC)c1 (centres undefined),-4,-22,-9,1,5,-6
O=C(CCNC(=O)c1ccccc1Cl)Nc1nc(-c2ccc3ccccc3c2)cs1,23,-6,56*,-2,-14,-17
